# Rows were chosen to be rich in hits. Some 9.4% of all compounds tested hit in one or more screens of this group.
# Mdm2-MdmX inh: inhibitors of human Mdm2/MdmX interaction; SaOS-2 split-luciferase Mdm2/MdmX complementation, luminescence; inhibition, % at 8 µM; 330,000 compounds, 3% hits;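 active = inhibition of at least 50% at 8 µM in the primary screen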
# Target sequence (O15151 whole entry, looked up): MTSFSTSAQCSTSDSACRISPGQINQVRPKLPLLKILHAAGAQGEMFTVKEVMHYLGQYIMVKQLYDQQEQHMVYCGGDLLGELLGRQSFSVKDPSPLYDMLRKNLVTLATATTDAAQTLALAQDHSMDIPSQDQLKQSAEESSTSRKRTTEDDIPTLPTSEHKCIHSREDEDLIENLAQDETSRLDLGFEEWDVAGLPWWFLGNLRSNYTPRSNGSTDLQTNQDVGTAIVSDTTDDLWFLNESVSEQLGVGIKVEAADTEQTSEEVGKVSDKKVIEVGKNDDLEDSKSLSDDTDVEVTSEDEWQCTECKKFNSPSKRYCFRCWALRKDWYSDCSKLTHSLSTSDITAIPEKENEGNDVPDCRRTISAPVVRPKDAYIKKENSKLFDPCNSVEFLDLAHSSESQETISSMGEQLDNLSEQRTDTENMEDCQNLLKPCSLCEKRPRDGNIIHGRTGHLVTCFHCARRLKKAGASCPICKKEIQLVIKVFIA
# Target sequence (Q00987 whole entry, looked up): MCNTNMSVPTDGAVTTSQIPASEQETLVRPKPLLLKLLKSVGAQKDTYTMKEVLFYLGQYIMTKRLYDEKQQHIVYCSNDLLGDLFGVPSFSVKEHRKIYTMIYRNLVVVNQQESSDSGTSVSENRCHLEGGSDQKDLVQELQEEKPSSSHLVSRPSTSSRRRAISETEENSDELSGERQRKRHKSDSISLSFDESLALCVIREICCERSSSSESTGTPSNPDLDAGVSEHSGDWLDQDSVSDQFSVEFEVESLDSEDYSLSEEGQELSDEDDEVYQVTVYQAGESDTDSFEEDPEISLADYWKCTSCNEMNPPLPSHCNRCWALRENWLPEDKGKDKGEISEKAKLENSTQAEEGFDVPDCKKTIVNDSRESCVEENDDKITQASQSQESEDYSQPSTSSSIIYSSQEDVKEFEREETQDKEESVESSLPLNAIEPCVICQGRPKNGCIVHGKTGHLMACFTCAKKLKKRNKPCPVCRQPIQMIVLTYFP
# T cruzi inh: blocks replication of Trypanosoma cruzi. T. cruzi beta-gal in NIH3T3, luminescence, 90 h. inhibition, % (test concentration not listed). 300,000 compounds, 1.4% hits;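 active = mean inhibition across valid replicates above about 55%, limit read from the data; inconclusive = mean below that limit but half or more replicates reach it; inactive = mean below it, under half of replicates reach it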;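 also: signal also drops with host cell toxicity which is not excluded here; 0% = plate median of DMSO wells and 100% = zero luminescence signal; higher percent means less beta-gal luminescence so fewer parasites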
#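 Test system: β-gal T. cruzi (Tulahuen C4) inside NIH/3T3 cells / Quantity: 5,000 cells/well / Measured by: luminescence from GalScreen with 0.05% NP40, read after 60 min / Medium: DMEM plus 2% FBS / Measure: parasite load inhibition, % / Reagent: Tulahuen C4 trypomastigotes, 5000/well / Schedule: co-culture of at least 90 h after 3 h attachment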
# Beta cell apopt: beta cell apoptosis inhibition. INS-1E cytokine-induced death, ATP luminescence, 48 h; percent of positive-control rescue, neutral wells zero. protection from apoptosis, % (test concentration not listed). 300,000 compounds, 0.8% hits. AID 435005;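 active = Every replicate reaches about 75%, or at least half do and their mean reaches it too, limit read from the data; inconclusive = At least half of replicates reach the limit but their mean does not; inactive = Under half of replicates reach the limit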;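 also: 0% = cytokine-treated negative control wells and 100% = positive control rescue; higher means more ATP so stronger rescue from cytokine killing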
# SKKanGAS inh: blocks kanamycin growth of S. pyogenes SKKanGAS strain. BacTiter-Glo, 6 h. inhibition, % at 7.5 µM. 300,000 compounds, 1.3% hits;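 active = mean replicate score, as percent of positive control median, at least 50; inconclusive = mean below 50 but one replicate at or above 50; inactive = mean and every replicate below 50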;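 also: strain carries kanamycin resistance gene driven by streptokinase promoter and grows in 40 µg/ml kanamycin; loss of luminescence reflects streptokinase promoter inhibition or plain growth inhibition; 0% = median of DMSO wells and 100% = positive control at its reference dose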
# CSC inhib: blocks cancer stem cells | inhibition, % at 7.5 µM | cancer stem cell-like cells viability, luminescence | 300,000 compounds, 1.1% hits; in the data active = inhibition above about 75%; inconclusive = no clear call, values can overlap the other calls; tested in HMLE shEcad cells
# Lmaj promast: Leishmania major promastigote growth inhibition. 200,000 compounds, 9% hits. Leishmania major promastigotes, resazurin fluorescence viability. inhibition, % at 10 µM; in the data active = inhibition above about 50%;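 also: promastigotes grown with compound for 44 hours at 28 °C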
# * marks the source's active call; other numbers are inactive results; ? = inconclusive; nt = not tested or not shown.
SMILES,Mdm2-MdmX inh,T cruzi inh,Beta cell apopt,SKKanGAS inh,CSC inhib,Lmaj promast
O=C(NC1CC2CCCC(C1)N2CC(=O)N1CCCc2ccccc21)C1CCCCC1 (stereo unspecified),-34.4,-9.6,nt,-7.8,3.6,57.0*
Cc1cc(C(=O)Nc2ccc(S(=O)(=O)N3CCCC3)cc2)cs1,10.1,-8.5,1.4,nt,6.2,72.8*
O=C(CSc1nnc(Cc2cccs2)n1C1CCCCC1)N1CCCc2ccccc21,10.3,8.8,nt,4.2,57.8,95.0*
CCOc1ncccc1C(=O)N1CCCSC1=Nc1ccc(C(C)=O)cc1,9.5,-2.4,-9.8,5.8,-11.7,2.7
Cc1ccccc1NC(=O)Cc1nc(COC(=O)c2cc([N+](=O)[O-])ccc2N)cs1,19.6,-0.7,-2.1,36.4,-1.5,nt
Cc1cc2nc(Sc3c([N+](=O)[O-])nc(C)n3Cc3ccccc3)[nH]c2cc1C,30.0,-7.1,-8.1,0.4,-3.6,93.1*
C=CCn1c(=O)c(C(=O)NCCc2ccccc2)c(O)c2ccccc21,-3.8,12.3,8.7,1.8,116.2*,-10.0
O=C(Nc1nc(-c2ccc(S(=O)(=O)N3CCCC3)cc2)cs1)C1COc2ccccc2O1 (stereo unspecified),45.8,29.8,15.3,-1.2,14.9,83.6*
O=C(NCc1cccc(OC(F)(F)F)c1)c1cccc2c1C(=O)c1ccc(-c3ccc(F)cc3OCc3ccccc3)cc1S2(=O)=O,-16.2,nt,3.1,nt,nt,nt
CC1=NN(C(N)=S)C(=O)C1N=Nc1c(Cl)cc([N+](=O)[O-])cc1Cl (stereo unspecified),-23.2,-3.1,nt,50.2*,28.0,nt
O=C(COC(=O)c1cnc(Cl)c(Cl)c1)c1ccc(F)cc1,-3.4,nt,-8.3,nt,-11.1,nt
CC(=O)COc1cccc2ccc(/C=C/c3ccc(Br)s3)nc12,14.5,4.2,-1.5,15.0,39.5,nt
COc1cc([N+](=O)[O-])cc(/C=N/NC(=O)c2cncc(Br)c2)c1O,30.5,-6.6,-3.4,93.9*,2.7,nt
Cc1ccc2sc(N(CCCN(C)C)C(=O)c3ccc(S(=O)(=O)N(C)C)cc3)nc2c1C,17.1,37.9,4.5,-2.2,20.8,73.6*
CC(C)(C)OC(=O)N1CCC(Cc2cc(-c3ccc(Cl)cc3)no2)(C(=O)O)CC1,23.9,-11.7,-0.8,4.1,8.2,nt
Cc1sc2ncnc(NCCN3CCOCC3)c2c1C,23.9,5.4,3.4,8.1,nt,6.6
COC(=O)c1ccc(N/N=C/c2cc([N+](=O)[O-])cc(OC)c2O)cc1,19.2,28.2,2.8,7.5,14.0,-6.0
COc1cccc(OCCCCCN2CCOCC2)c1,-4.4,nt,-2.0,-3.4,-10.0,98.7*
COc1cccc(C(=O)OCC(=O)Nc2nnc(-c3ccccc3)o2)c1,8.4,-7.9,2.3,67.9*,-3.2,nt
CC1=CN(S(=O)(=O)c2ccc(C)cc2)C[C@@H]2[C@H]3CC[C@H](C3)[C@H]12,20.9,nt,nt,nt,nt,nt
COc1ccc(CN2CCN(Cc3c[nH]c4ccccc34)CC2CCO)c(F)c1 (stereo unspecified),19.3,2.3,nt,12.0,7.2,nt
Cc1nccc2[nH]c(=O)c(C(=O)NC3CCCCC3C)cc12 (stereo unspecified),2.7,45.3,-9.4,1.2,2.7,99.0*
CC(C)Oc1cccc(NC(=O)c2cnccc2C(F)(F)F)c1,-13.4,-3.1,-1.1,-2.7,-5.0,nt
Oc1cccc(/C=N/Nc2cc(N3CCCC3)nc(N3CCCC3)n2)c1,0.5,19.3,3.1,2.9,-0.5,97.3*
COc1ccc(NC(=O)C2CC(=O)N(CCc3ccc(Cl)cc3)C2)cc1 (stereo unspecified),-7.1,-7.8,7.2,-7.7,-15.4,nt
O=C(CC(C(=O)N1CCc2ccccc21)n1ccnc1)N1CCc2ccccc2C1 (stereo unspecified),25.5,72.2*,-1.2,6.0,5.6,100.3*
Cc1cc(C)cc(Nc2nc3ccccc3c(=O)[nH]2)c1,9.8,19.7,-0.5,-4.8,-4.3,15.6
CCOC(=O)N1CCC(N2CCN(Cc3ccc(F)c(F)c3)C(CCO)C2)CC1 (stereo unspecified),3.3,11.4,-10.2,-2.0,-12.8,84.0*
CCN1CCN(c2ccc(S(=O)(=O)N3CCCCC3)cc2NC(=O)COc2ccccc2)CC1,29.7,58.2*,nt,-1.2,-5.6,nt
CCCCCCn1nc(C(=O)N(CCCC)c2c(N)n(CCC)c(=O)[nH]c2=O)c2ccccc2c1=O,6.8,nt,-5.8,nt,8.4,nt

# Bioassay records: PubChem, several laboratories
